Calls of active or inactive are those of the source. The calls are words filed in the database; no cut-off is given here.
Assays:
[1] = tested on: MDA-MB-231; assay: Inhibition of colony formation in human MDA-MB-231 expressing p53 R280K mutant assessed as decrease in number of colonies at 1.5 to 24 uM incubated for 24 hrs followed by incubation in fresh medium for 10 days by methylene blue staining based analysis; type: functional, cell-based; conditions: dose 1.5-24 µM
Procedure, shortened: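 500 cells/well seeded 24 h before treatment. Cells exposed to compound or DMSO control for 24 h at 37 °C, then grown 10 days at 37 °C in RPMI with 10% FBS. Colonies fixed in methanol, stained with methylene blue and counted. Survival expressed as percent of DMSO control.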

[2] = tested on: MDA-MB-468; assay: Induction of apoptosis in human MDA-MB-468 cells expressing p53 R273H mutant assessed fold increase in number of Annexin-V stained cells at 6 to 12 uM incubated for 24 hrs by AnnexinV-FITC and PI staining based flow cytometry relative to control; type: functional; conditions: dose 6-12 µM
Procedure, shortened: (§1)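 24 h treatment, DMSO control. Cells scraped, washed in PBS, then given fluorochrome-conjugated Annexin V for 15 min at RT in the dark, followed by PI (0.1 µg/ml) in binding buffer. Read by flow cytometry on LSRFortessa. Annexin V-positive cells expressed relative to the DMSO control.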

[3] = tested on: MCF7; assay: Induction of apoptosis in human MCF7 cells expressing wild type p53 assessed as decrease in level of uncleaved PARP1 level at 6 to 12 uM measured after 24 hrs by western blotting analysis; type: functional, cell-based; conditions: dose 6-12 µM
Procedure, shortened: (§2)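 Cells treated with DMSO or compound at 6 or 12 µM for 24 h, then lysed in Tris-Cl pH 8.0/NaCl/glycerol/NP-40/EDTA buffer with protease inhibitors. 100 µg lysate resolved on 4-12% SDS-PAGE and blotted to PVDF. Probed with anti-PARP or anti-caspase 3, then HRP secondary and ECL. GAPDH reprobe as control.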

[4] = tested on: MCF7; assay: Downregulation of p53 expression in human MCF7 cells at 6 to 12 uM measured after 24 hrs by immunoblot analysis; type: functional, cell-based; conditions: dose 6-12 µM
Procedure, shortened: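 24 h exposure to 6 or 12 μM, DMSO control. Lysis in Tris pH 8.0/NaCl/glycerol/NP-40/EDTA buffer with protease inhibitors. 20 µg (MDA-MB-231, MDA-MB-468) or 50 µg (MCF-7) of lysate run on 4-12% SDS-PAGE. Blot probed with p53 DO-1, GAPDH used for reprobe/loading. Triplicate experiments.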

[5] = tested on: Cellular tumor antigen p53 (Homo sapiens), P04637 [R280K]; assay: Reactivation of transactivation function to p53 R280K mutant in human MDA-MB-231 cells assessed as increase in NOXA mRNA expression at 6 uM incubated for 4 hrs by qRT-PCR analysis; type: cell-based; conditions: filed as activator
Procedure, shortened: (§3)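 Cells treated with DMSO or 6 µM test compound for 4 h. RNA extracted, cDNA synthesised, transcript measured by TaqMan qRT-PCR and normalised to GAPDH. Averages from triplicates of repeated experiments, with standard deviation.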

[6] = tested on: Cellular tumor antigen p53 (Homo sapiens), P04637 [R273H]; assay: Reactivation of transactivation function to p53 R273H mutant in human MDA-MB-468 cells assessed as increase in p21 mRNA expression at 6 uM incubated for 4 hrs by qRT-PCR analysis; type: cell-based; conditions: filed as activator; procedure, shortened: as §3
[7] = tested on: MDA-MB-468; assay: Effect on p53 R273H mutant mRNA expression in human MDA-MB-468 cells at 6 uM measured after 4 hrs by qRT-PCR analysis; type: functional, cell-based; procedure, shortened: as §3
[8] = tested on: MDA-MB-468; assay: Cell cycle arrest in human MDA-MB-468 cells expressing p53 R273H mutant assessed as accumulation of cells at G1 phase at 6 uM measured after 24 hrs by PI staining based flow cytometry (reference value: 30.6%); type: functional
[9] = tested on: MDA-MB-468; assay: Antiproliferative activity against human MDA-MB-468 cells transfected with p53 siRNA assessed as inhibition of cell growth at 5 to 25 uM measured after 24 hrs by WST-1 assay; type: functional, cell-based; conditions: dose 5-25 µM
Procedure, shortened: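 MDA-MB-468 cells plated at 50-60% confluence 24 h before transfection. p53 SMARTpool or non-specific siRNA (0.430 nmol) given with Lipofectamine 2000 in Opti-MEM for 5 h, repeated after 24 h. Drug or DMSO added 72 h after the first transfection. Proliferation read by WST-1, % of DMSO control.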

[10] = tested on: Cellular tumor antigen p53 (Homo sapiens), P04637 [R280K]; assay: Reactivation of transactivation function to p53 R280K mutant in human MDA-MB-231 cells assessed as ATM activation by measuring increase in phosphorylation of ATM at serine 1981 residue at 6 uM measured after 24 hrs by immunoblot analysis; type: cell-based; conditions: filed as activator
Procedure, shortened: (§4)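 DMSO or 6 µM for 24 h. 250 µg of lysate run on 4-12% SDS-PAGE, blot probed with anti-pATM Ser1981 (1:500), then anti-mouse HRP secondary with ECL detection. GAPDH reprobe as control. Triplicate experiments.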

[11] = tested on: Cellular tumor antigen p53 (Homo sapiens), P04637 [R273H]; assay: Reactivation of transactivation function to p53 R273H mutant in human MDA-MB-468 cells assessed as ATM activation by measuring increase in phosphorylation of ATM at serine 1981 residue at 6 uM measured after 24 hrs by immunoblot analysis; type: cell-based; conditions: filed as activator; procedure, shortened: as §4
[12] = tested on: CCD-841CoN; assay: Cytotoxicity against human CCD841 cells harboring wild type p53 assessed as inhibition of cell growth at 10 to 50 uM incubated for 24 to 72 hrs by WST-1 assay; type: functional, cell-based; conditions: dose 10-50 µM, time 24-72 hrs
[13] = tested on: MDA-MB-231; assay: Induction of apoptosis in human MDA-MB-231 cells expressing p53 R280K mutant assessed as increase in level of cleaved PARP1 level at 6 to 12 uM measured after 24 hrs by western blotting analysis; type: functional, cell-based; conditions: dose 6-12 µM; procedure, shortened: as §2
[14] = tested on: MDA-MB-468; assay: Induction of apoptosis in human MDA-MB-468 cells expressing p53 R273H mutant assessed as increase in level of cleaved PARP1 level at 6 to 12 uM measured after 24 hrs by western blotting analysis; type: functional, cell-based; conditions: dose 6-12 µM; procedure, shortened: as §2
[15] = tested on: MCF7; assay: Upregulation of p53 mRNA expression in human MCF7 cells at 6 uM measured after 4 hrs by qRT-PCR analysis; type: functional, cell-based; procedure, shortened: as §3
[16] = tested on: MDA-MB-231; assay: Downregulation of p53 R280K mutant expression in human MDA-MB-231 cells at 6 to 12 uM measured after 24 hrs by immunoblot analysis; conditions: dose 6-12 µM
[17] = tested on: MDA-MB-231; assay: Induction of apoptosis in human MDA-MB-231 cells expressing p53 R280K mutant assessed increase in number of Annexin-V stained cells at 6 to 12 uM incubated for 24 hrs by AnnexinV-FITC and PI staining based flow cytometry; type: functional, cell-based; conditions: dose 6-12 µM; procedure, shortened: as §1
[18] = tested on: MDA-MB-468; assay: Induction of apoptosis in human MDA-MB-468 cells expressing p53 R273H mutant assessed increase in number of Annexin-V stained cells at 6 to 12 uM incubated for 24 hrs by AnnexinV-FITC and PI staining based flow cytometry; type: functional, cell-based; conditions: dose 6-12 µM; procedure, shortened: as §1
[19] = Octanol-water partition coefficient, logP of the compound by HPLC-MS analysis; type: physicochemical; conditions: 18 h
Procedure, shortened: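 Compound (10 µL of 10 mM DMSO stock) added to 0.5 mL octanol plus 0.5 mL sodium phosphate buffer pH 7.4. Stirred 18 h, centrifuged 2 h at 3600 rpm. Concentration in each phase measured by LC-MS on a C18 column.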

SMILES	inhibition [1]	fold change (FC) [2]	Activity [3]	inhibition [4]	Activity [5]	Activity [6]	Activity [7]	Activity [8]	Activity [9]	Activity [10]	Activity [11]	Activity [12]	Activity [13]	Activity [14]	Activity [15]	p53 R280K downregulation (active/not active) [16]	Activity [17]	Activity [18]	logP [19]
S=C=NCCCC12CC3CC(CC(C3)C1)C2	Active	2	inactive	inactive	Active	Active	inactive	53.2%	inactive	Active	Active	inactive	Active	Active	Active	Active			
[Se]=C=NCCC12CC3CC(CC(C3)C1)C2	Active		inactive		Active	Active	inactive					inactive	Active	Active	Active	Active	Active	Active	4.05

Reference: ChEMBL document CHEMBL5038582, “Adamantyl Isothiocyanates as Mutant p53 Rescuing Agents and Their Structure-Activity Relationships” (J Med Chem, 2021)
